Measurements reported in ChEMBL document CHEMBL4373687, “Introducing nitrogen atoms to amidoalkylindoles: potent and selective cannabinoid type 2 receptor agonists with improved aqueous solubility” (Medchemcomm, 2019).

Columns and labels:
[1] = target: T1, Cannabinoid receptor 1 (Homo sapiens, UniProt P21554); assay: Agonist activity at human CB1-receptor expressed in CHO-K1 cells coexpressing G-alpha16 at 10 uM by Fluo-4-AM dye based calcium mobilization assay; format: cell-based; conditions: cho-k1, 10 µM
T1 sequence (P21554 whole entry): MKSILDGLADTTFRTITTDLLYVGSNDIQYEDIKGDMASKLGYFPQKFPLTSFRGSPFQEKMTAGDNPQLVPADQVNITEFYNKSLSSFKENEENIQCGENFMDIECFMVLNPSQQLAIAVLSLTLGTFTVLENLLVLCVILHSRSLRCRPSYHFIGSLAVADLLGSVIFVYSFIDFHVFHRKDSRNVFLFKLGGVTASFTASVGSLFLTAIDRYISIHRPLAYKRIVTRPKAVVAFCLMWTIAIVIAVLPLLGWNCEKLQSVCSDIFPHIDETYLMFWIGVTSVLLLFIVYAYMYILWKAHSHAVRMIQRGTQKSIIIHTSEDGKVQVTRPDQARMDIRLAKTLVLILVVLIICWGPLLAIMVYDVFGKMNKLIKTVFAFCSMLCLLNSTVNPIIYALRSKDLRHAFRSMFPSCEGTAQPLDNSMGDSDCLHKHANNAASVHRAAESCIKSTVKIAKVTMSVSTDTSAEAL
Method in brief: (§1)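 CHO-K1 cells stably co-expressing Gα16 and human CB1 or CB2, seeded 24 h. Loaded with 2 μM fluo-4 AM in HBSS (with sulfinpyrazone, pH 7.4) at 37 °C for 45 min. Compound added and calcium fluorescence recorded (ex 485/em 525 nm). CP55940 positive control, DMSO negative control. Compounds with >50% activation at 10 μM got eight-point curves in triplicate, sigmoidal fit for EC50.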

[2] = target: T2, Cannabinoid receptor 2 (Homo sapiens, UniProt P34972); assay: Antagonist activity at human CB2-receptor expressed in CHO-K1 cells coexpressing G-alpha16 at 10 uM pre-incubated for 10 mins and later treated with 100 nM CB-receptor agonist, CP55940 by Fluo-4-AM dye based calcium mobilization assay; format: functional, cell-based
T2 sequence (P34972 whole entry): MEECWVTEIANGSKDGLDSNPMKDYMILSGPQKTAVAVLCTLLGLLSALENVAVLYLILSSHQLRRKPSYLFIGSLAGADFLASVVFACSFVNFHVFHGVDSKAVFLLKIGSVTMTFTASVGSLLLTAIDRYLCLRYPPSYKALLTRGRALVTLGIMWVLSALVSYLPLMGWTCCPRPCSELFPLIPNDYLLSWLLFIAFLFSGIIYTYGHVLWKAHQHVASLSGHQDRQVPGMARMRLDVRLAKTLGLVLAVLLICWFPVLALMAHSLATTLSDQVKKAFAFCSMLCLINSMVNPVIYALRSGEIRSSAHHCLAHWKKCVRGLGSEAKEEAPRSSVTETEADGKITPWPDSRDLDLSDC
Method in brief: (§2)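 CHO-K1 cells stably co-expressing Gα16 and human CB1 or CB2, loaded with 2 μM fluo-4 AM in HBSS pH 7.4 at 37 °C for 45 min. Pre-incubated with compound for 10 min at room temperature, then CP55940 added at 100 nM. Peak calcium read over 60 s (ex 485/em 525 nm). Rimonabant positive control. Actives got eight-point curves in triplicate, sigmoidal fit for IC50.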

[3] = target: T1, Cannabinoid receptor 1; assay: Agonist activity at human CB1-receptor expressed in CHO-K1 cells coexpressing G-alpha16 by Fluo-4-AM dye based calcium mobilization assay; format: cell-based
[4] = target: T2, Cannabinoid receptor 2; assay: Agonist activity at human CB2-receptor expressed in CHO-K1 cells coexpressing G-alpha16 at 10 uM by Fluo-4-AM dye based calcium mobilization assay; format: functional, cell-based; method in brief: as §1
[5] = target: T2, Cannabinoid receptor 2; assay: Agonist activity at human CB2-receptor expressed in CHO-K1 cells coexpressing G-alpha16 by Fluo-4-AM dye based calcium mobilization assay; format: functional, cell-based
[6] = target: T1, Cannabinoid receptor 1; assay: Antagonist activity at human CB1-receptor expressed in CHO-K1 cells coexpressing G-alpha16 pre-incubated for 10 mins and later treated with 100 nM CB-receptor agonist, CP55940 by Fluo-4-AM dye based calcium mobilization assay; format: cell-based; method in brief: as §2
[7] = target: T1, Cannabinoid receptor 1; assay: Antagonist activity at human CB1-receptor expressed in CHO-K1 cells coexpressing G-alpha16 at 10 uM pre-incubated for 10 mins and later treated with 100 nM CB-receptor agonist, CP55940 by Fluo-4-AM dye based calcium mobilization assay; format: cell-based; method in brief: as §2
[8] = target: T2, Cannabinoid receptor 2; assay: Antagonist activity at human CB2-receptor expressed in CHO-K1 cells coexpressing G-alpha16 pre-incubated for 10 mins and later treated with 100 nM CB-receptor agonist, CP55940 by Fluo-4-AM dye based calcium mobilization assay; format: functional, cell-based; method in brief: as §2
[9] = target: T1, Cannabinoid receptor 1; assay: Agonist activity at human CB1-receptor expressed in CHO-K1 cells coexpressing G-alpha16 assessed as maximum efficacy by Fluo-4-AM dye based calcium mobilization assay relative to CP55940; format: cell-based; method in brief: as §1
[10] = target: T2, Cannabinoid receptor 2; assay: Agonist activity at human CB2-receptor expressed in CHO-K1 cells coexpressing G-alpha16 assessed as maximum efficacy by Fluo-4-AM dye based calcium mobilization assay relative to CP55940; format: functional, cell-based; method in brief: as §1

SMILES | Activity [1] [%] | inhibition [2] [%] | EC50 ([3]; cho-k1) | Activity [4] [%] | EC50 ([5]; cho-k1) | IC50 [6] | inhibition at 10 µM [7] [%] | IC50 ([8]; cho-k1) | EC50 ([3]; read-out: EC50) [nM] | Emax [9] [%] | IC50 ([8]; read-out: IC50) [nM] | EC50 ([5]; read-out: EC50) [nM] | Emax [10] [%]
O=C(NC12CC3CC(CC(C3)C1)C2)c1cc2ncccc2n1CCN1CCOCC1 | < 50 | < 50 | Not Active | < 50 | Not Active | Not Active | < 50 | Not Active |  |  |  |  | 
O=C(NC12CC3CC(CC(C3)C1)C2)c1c[nH]c2cccnc12 | < 50 | < 50 | Not Active | < 50 | Not Active | Not Active | < 50 | Not Active |  |  |  |  | 
O=C(NC12CC3CC(CC(C3)C1)C2)c1cc2cccnc2n1CCN1CCOCC1 | > 50 | > 50 |  | < 50 | Not Active | Not Active | < 50 |  | 650 | 88.4 | 78 |  | 
O=C(NC12CC3CC(CC(C3)C1)C2)c1c[nH]c2ncccc12 | < 50 | > 50 | Not Active | < 50 | Not Active | Not Active | < 50 |  |  |  | 6500 |  | 
CCCCCn1c(C(=O)NC23CC4CC(CC(C4)C2)C3)cc2ncccc21 | < 50 | < 50 | Not Active | > 50 |  | Not Active | < 50 | Not Active |  |  |  | 220 | 50
O=C(NC12CC3CC(CC(C3)C1)C2)c1nc2ccccc2[nH]1 | < 50 | < 50 | Not Active | > 50 |  | Not Active | < 50 | Not Active |  |  |  | 520 | 85.3
CCCCCn1c(C(=O)NC23CC4CC(CC(C4)C2)C3)nc2ccccc21 | < 50 | < 50 | Not Active | > 50 |  | Not Active | < 50 | Not Active |  |  |  | 320 | 62.2
O=C(NC12CC3CC(CC(C3)C1)C2)c1cc2cnccc2n1CCN1CCOCC1 | < 50 | < 50 | Not Active | < 50 | Not Active | Not Active | < 50 | Not Active |  |  |  |  | 
O=C(NC12CC3CC(CC(C3)C1)C2)c1cc2cccnc2[nH]1 | < 50 | < 50 | Not Active | > 50 |  | Not Active | < 50 | Not Active |  |  |  | 290 | 40.7
O=C(NC12CC3CC(CC(C3)C1)C2)c1nc2ccccc2n1CCN1CCOCC1 | < 50 | > 50 | Not Active | < 50 | Not Active | Not Active | < 50 |  |  |  | 36 |  | 
CCCCCn1c(C(=O)NC23CC4CC(CC(C4)C2)C3)cc2cnccc21 | < 50 | < 50 | Not Active | < 50 | Not Active | Not Active | < 50 | Not Active |  |  |  |  | 
CCCCCn1cc(C(=O)NC23CC4CC(CC(C4)C2)C3)c2cnccc21 | > 50 | > 50 |  | < 50 | Not Active | Not Active | < 50 |  | 2100 | 41 | 260 |  | 
O=C(NC12CC3CC(CC(C3)C1)C2)c1c[nH]c2ccncc12 | < 50 | < 50 | Not Active | < 50 | Not Active | Not Active | < 50 | Not Active |  |  |  |  | 
CCCCCn1c(C(=O)NC23CC4CC(CC(C4)C2)C3)cc2cccnc21 | < 50 | < 50 | Not Active | > 50 |  | Not Active | < 50 | Not Active |  |  |  | 920 | 46.2
O=C(NC12CC3CC(CC(C3)C1)C2)c1cn(CCN2CCOCC2)c2ccncc12 | < 50 | < 50 | Not Active | < 50 | Not Active | Not Active | < 50 | Not Active |  |  |  |  | 
O=C(NC12CC3CC(CC(C3)C1)C2)c1cn(CCN2CCOCC2)c2cccnc12 | < 50 | < 50 | Not Active | < 50 | Not Active | Not Active | < 50 | Not Active |  |  |  |  | 
O=C(NC12CC3CC(CC(C3)C1)C2)c1cc2ncccc2[nH]1 | < 50 | < 50 | Not Active | > 50 |  | Not Active | < 50 | Not Active |  |  |  | 590 | 38
CCCCCn1cc(C(=O)NC23CC4CC(CC(C4)C2)C3)c2ncccc21 | > 50 | > 50 |  | < 50 | Not Active | Not Active | < 50 |  | 180 | 48.2 | 12 |  | 
O=C(NC12CC3CC(CC(C3)C1)C2)c1cc2cnccc2[nH]1 | < 50 | < 50 | Not Active | > 50 |  | Not Active | < 50 | Not Active |  |  |  | 2000 | 121
